Measurements taken from ChEMBL document CHEMBL5137066, “Discovery of BLU-945, a Reversible, Potent, and Wild-Type-Sparing Next-Generation EGFR Mutant Inhibitor for Treatment-Resistant Non-Small-Cell Lung Cancer” (J Med Chem, 2022).

Key:
[1] = target: T1, Epidermal growth factor receptor (Homo sapiens, UniProt P00533, L858R/T790M); assay: Inhibition of N-terminal GST tagged recombinant human EGFR L858R/T790M (669 to end residues) double mutant expressed in baculovirus infected Sf9 insect cells expression system using 5-FAM-EEPLYINSFPAKKK-CONH peptide as substrate preincubated for 10 mins followed by peptide substrate addition in presence of ATP
[2] = (§1) Inhibition of N-terminal GST tagged recombinant human EGFR L858R/T790M/C790S (668 to end residues) triple mutant expressed in baculovirus infected Sf9 insect cells using 5-FAM-EEPLYINSFPAKKK-CONH peptide as substrate preincubated for 10 mins followed by peptide substrate addition in presence of ATP
[3] = target: T2, Epidermal growth factor receptor (Homo sapiens, UniProt P00533); assay: Inhibition of N-terminal GST tagged recombinant wild type human EGFR expressed in baculovirus infected Sf9 insect cells expression system using 5-FAM-EEPLYINSFPAKKK-CONH peptide as substrate preincubated for 10 mins followed by peptide substrate addition in presence of ATP
[4] = target: T1, Epidermal growth factor receptor; assay: Inhibition of EGF stimulated EGFR L858R/T790M double mutant phosphorylation in human NCI-H1975 cells preincubated for 4 to 5 hrs followed by EGF stimulation for 10 mins by AlphaLISA method; format: cell-based
[5] = target: T2, Epidermal growth factor receptor; assay: Inhibition of wild type EGFR in human A-431 cells preincubated for 4 to 5 hrs followed by EGF stimulation for 10 mins by AlphaLISA method; format: cell-based
[6] = Intrinsic clearance in human liver microsomes; format: ADME, Microsome; conditions: for Microsomal intrinsic clearance: microsomes
[7] = as §1, with “ex19del (746 to 750)/ L858R/C790S” for “L858R/T790M/C790S”, “cells expression system” for “cells”
[8] = Apparent permeability across apical to basolateral side in MDCK-MDR1 cells; format: ADME, cell-based, Canis lupus familiaris; conditions: dog
[9] = Efflux ratio of apparent permeability in MDCK-MDR1 cells; format: ADME, cell-based, Canis lupus familiaris; conditions: dog
[10] = Intrinsic clearance in human liver microsomes in presence of NADPH; format: ADME, Microsome
Method in brief: (§2)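 Intrinsic clearance measured in isolated liver microsomes of each species with NADPH, expressed in μL/min/mg.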

[11] = Intrinsic clearance in cynomolgus monkey liver microsomes in presence of NADPH; format: ADME, Macaca fascicularis, Microsome; method in brief: as §2
[12] = Intrinsic clearance in human hepatocytes assessed per million cells; format: ADME, cell-based, Hepatocyte
Method in brief: (§3)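 Intrinsic clearance measured in isolated hepatocytes of each species, expressed in μL/min/million cells.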

[13] = Intrinsic clearance in cynomolgus monkey hepatocytes assessed per million cells; format: ADME, cell-based, Macaca fascicularis, Hepatocyte; method in brief: as §3
[14] = Clearance in cynomolgus monkey at 0.5 mg/kg,iv; format: ADME, organism-based, Macaca fascicularis; conditions: in vivo
Method in brief: (§4)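 Cynomolgus monkeys given a single IV bolus of 0.5 mg/kg in 5% DMSO + 5% kolliphor HS 15 + 90% saline. Clearance is plasma clearance after the bolus.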

[15] = Unbound clearance in cynomolgus monkey assessed as clearance/free fraction ratio at 0.5 mg/kg, iv; format: ADME, organism-based, Macaca fascicularis; conditions: in vivo
Method in brief: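 Cynomolgus monkey, 0.5 mg/kg IV bolus in 5% DMSO/5% kolliphor HS 15/90% saline. Unbound clearance = in vivo plasma clearance divided by the free fraction. Free fraction comes from plasma protein binding measured by ultracentrifugation.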

[16] = Half life in cynomolgus monkey at 0.5 mg/kg, iv; format: ADME, organism-based, Macaca fascicularis; conditions: in vivo; method in brief: as §4
[17] = Clearance in Sprague-Dawley rat at 1 mg/kg, iv; format: ADME, organism-based; conditions: in vivo
Method in brief: (§5)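 Sprague–Dawley rats (n = 3), single IV bolus of 1 mg/kg in 10% DMSO, 10% solutol, 80% of a 20% HP-β-CD solution (in water or in saline, depending on compound). Clearance is plasma clearance after the IV bolus.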

[18] = Half life in Sprague-Dawley rat at 1 mg/kg, iv; format: ADME, organism-based; conditions: in vivo; method in brief: as §5
[19] = Oral bioavailability in Sprague-Dawley rat at 5 mg/kg; format: ADME, organism-based; conditions: in vivo
Method in brief: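 Sprague–Dawley rats (n = 3) received 1 mg/kg IV and 5 mg/kg PO. IV vehicle was 10% DMSO/10% solutol/80% (20% HP-β-CD). PO vehicle was a suspension in 20% solutol in 0.5% MC in water, or a solution matching the IV vehicle, depending on compound.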

T2 sequence (P00533 whole entry): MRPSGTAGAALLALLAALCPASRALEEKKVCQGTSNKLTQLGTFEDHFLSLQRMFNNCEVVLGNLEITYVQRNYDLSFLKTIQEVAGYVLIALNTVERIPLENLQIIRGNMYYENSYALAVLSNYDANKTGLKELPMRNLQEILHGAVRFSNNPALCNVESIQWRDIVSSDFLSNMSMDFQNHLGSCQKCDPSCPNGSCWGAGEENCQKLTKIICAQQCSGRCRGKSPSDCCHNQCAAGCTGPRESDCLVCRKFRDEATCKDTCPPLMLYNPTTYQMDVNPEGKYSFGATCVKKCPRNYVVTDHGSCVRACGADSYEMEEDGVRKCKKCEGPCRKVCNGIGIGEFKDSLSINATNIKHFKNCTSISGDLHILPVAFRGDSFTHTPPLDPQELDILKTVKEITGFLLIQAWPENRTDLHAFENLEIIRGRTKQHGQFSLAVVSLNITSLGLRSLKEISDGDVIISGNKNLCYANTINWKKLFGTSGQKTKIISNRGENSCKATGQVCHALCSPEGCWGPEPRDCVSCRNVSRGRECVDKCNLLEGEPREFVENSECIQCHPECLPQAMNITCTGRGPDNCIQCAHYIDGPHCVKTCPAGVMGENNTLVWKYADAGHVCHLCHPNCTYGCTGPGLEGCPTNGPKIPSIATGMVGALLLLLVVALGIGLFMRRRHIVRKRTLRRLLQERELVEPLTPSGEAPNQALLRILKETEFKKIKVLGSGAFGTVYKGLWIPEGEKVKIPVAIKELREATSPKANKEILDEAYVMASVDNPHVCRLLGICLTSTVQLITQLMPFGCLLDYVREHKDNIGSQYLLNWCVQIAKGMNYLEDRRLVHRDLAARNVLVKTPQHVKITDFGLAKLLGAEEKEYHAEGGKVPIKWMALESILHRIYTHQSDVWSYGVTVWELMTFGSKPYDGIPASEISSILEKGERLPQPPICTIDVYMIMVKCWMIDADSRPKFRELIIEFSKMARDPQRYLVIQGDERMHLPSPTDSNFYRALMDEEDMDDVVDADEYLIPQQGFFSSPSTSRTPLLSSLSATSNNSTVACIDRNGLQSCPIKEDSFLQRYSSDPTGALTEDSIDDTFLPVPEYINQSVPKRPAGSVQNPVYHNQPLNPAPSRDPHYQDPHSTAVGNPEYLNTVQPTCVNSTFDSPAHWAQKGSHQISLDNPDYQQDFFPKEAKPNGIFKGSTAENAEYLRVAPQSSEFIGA
T1 sequence (P00533 25-1210 T790M/L858R limits assumed): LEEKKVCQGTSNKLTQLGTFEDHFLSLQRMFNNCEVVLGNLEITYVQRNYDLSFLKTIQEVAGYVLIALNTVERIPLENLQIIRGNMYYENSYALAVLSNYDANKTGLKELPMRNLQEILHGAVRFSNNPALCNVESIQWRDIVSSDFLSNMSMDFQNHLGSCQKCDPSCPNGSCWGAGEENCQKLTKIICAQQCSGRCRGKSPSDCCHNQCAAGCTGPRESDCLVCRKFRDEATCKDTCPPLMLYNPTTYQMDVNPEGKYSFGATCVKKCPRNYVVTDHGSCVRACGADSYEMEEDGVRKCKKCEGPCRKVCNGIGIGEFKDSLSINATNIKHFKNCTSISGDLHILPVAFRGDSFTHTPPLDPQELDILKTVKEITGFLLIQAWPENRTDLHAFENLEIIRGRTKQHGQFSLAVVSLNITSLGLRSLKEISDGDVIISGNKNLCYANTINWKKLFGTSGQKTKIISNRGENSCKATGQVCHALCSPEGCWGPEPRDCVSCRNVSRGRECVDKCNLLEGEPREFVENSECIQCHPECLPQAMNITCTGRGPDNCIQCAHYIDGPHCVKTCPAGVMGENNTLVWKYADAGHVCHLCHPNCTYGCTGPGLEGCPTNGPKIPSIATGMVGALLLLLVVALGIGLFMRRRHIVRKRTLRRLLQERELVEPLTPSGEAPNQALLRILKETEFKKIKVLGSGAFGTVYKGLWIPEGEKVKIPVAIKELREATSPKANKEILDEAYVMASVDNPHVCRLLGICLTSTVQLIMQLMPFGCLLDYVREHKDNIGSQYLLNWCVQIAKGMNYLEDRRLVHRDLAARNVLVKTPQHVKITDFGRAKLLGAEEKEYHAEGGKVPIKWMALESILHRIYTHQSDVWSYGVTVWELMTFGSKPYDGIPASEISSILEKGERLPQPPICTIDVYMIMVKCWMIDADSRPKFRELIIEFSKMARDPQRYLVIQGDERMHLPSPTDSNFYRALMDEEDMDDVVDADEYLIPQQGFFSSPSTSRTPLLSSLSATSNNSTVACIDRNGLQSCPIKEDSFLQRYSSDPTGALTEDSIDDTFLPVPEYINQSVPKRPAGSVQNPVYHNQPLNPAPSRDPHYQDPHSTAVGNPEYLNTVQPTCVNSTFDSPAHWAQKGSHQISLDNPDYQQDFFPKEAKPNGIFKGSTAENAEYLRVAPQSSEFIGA

Compound | IC50 [1] | IC50 [2] | IC50 [3] | IC50 [4] | IC50 [5] | Microsomal intrinsic clearance [6] | IC50 [7] | further results
CNc1ncc(C(C)C)c2cc(Nc3ccnc(N4CC[C@@H](O)[C@@H](F)C4)n3)ncc12 | 50 nM | 46 nM | > 10000 nM | 67 nM | > 25000 nM |  |  | microsomal CLint ([6]; liver microsomes, read-out: CLH): 19.1 µL/min/mg
CC(C)c1ncc(N2C[C@H](O)[C@H]2C)c2cnc(Nc3ccnc(N4CC[C@@H](O)[C@@](C)(F)C4)n3)cc12 | 1.8 nM | 10 nM | 4190 nM | 13 nM |  | 45 µL/min/mg | 8.1 nM | 
CC(C)c1cnc(N2CC(C(=O)N(C)C)C2)c2cnc(Nc3ccnc(N4CC[C@@H](O)[C@@](C)(F)C4)n3)cc12 |  |  |  |  |  | 102 µL/min/mg |  | 
CC(C)c1nnc(N2CC[C@H]2C)c2cnc(Nc3ccnc(N4CC[C@@H](O)[C@@](C)(F)C4)n3)cc12 | 16 nM | 12.7 nM | 8170 nM | 25 nM |  | 96 µL/min/mg | 9.6 nM | 
CC(C)c1cnc(N2C[C@H](O)[C@H]2C)c2cnc(Nc3ccnc(N4CC[C@@H](O)[C@@](C)(F)C4)n3)cc12 |  |  |  |  |  | 25 µL/min/mg |  | 
CNC(=O)c1cnc(Nc2ccnc(N3CC[C@@H](O)[C@@H](F)C3)n2)cc1NC(C)C | 99 nM | 105 nM | > 10000 nM | 420 nM | > 25000 nM | 9.1 µL/min/mg |  | 
CC(C)c1ncc(N2CC[C@H]2C)c2cnc(Nc3ccnc(N4CC[C@@H](O)[C@@](C)(F)C4)n3)cc12 | 2.2 nM | 9 nM | 3420 nM | 23 nM |  | 159 µL/min/mg | 6 nM | 
COCC1CN(c2ncc(C(C)C)c3cc(Nc4ccnc(N5CC[C@@H](O)[C@@](C)(F)C5)n4)ncc23)C1 | 11 nM | 25 nM |  | 40 nM |  |  | 24 nM | 
CC(C)c1cnc(N2CCCC2)c2cnc(Nc3ccnc(N4CC[C@@H](O)[C@@](C)(F)C4)n3)cc12 |  | 21.5 nM |  | 52 nM |  | 65 µL/min/mg | 23 nM | 
CC(C)c1cnc(N2C[C@H](CS(C)(=O)=O)[C@H]2C)c2cnc(Nc3ccnc(N4CC[C@@H](O)[C@@](C)(F)C4)n3)cc12 | 0.2 nM |  | 270 nM | 1.7 nM | 781 nM |  |  | Papp [8]: 5 10^-6 cm/s; efflux ratio [9]: 16
CNC(=O)C1CN(c2ncc(C(C)C)c3cc(Nc4ccnc(N5CC[C@@H](O)[C@@](C)(F)C5)n4)ncc23)C1 | 1 nM | 1.1 nM |  | 32 nM |  |  | 3.4 nM | 
CO[C@@H]1[C@H](O)CN(c2nccc(Nc3cc4c(C(C)C)ccc(N5C[C@H](CS(C)(=O)=O)[C@H]5C)c4cn3)n2)CC1(F)F | 0.7 nM |  | 810 nM | 2.6 nM | 191 nM |  |  | Papp [8]: 8 10^-6 cm/s; efflux ratio [9]: 2; CLH [10]: 19 µL/min/mg; CLH [11]: 25 µL/min/mg; CLH [12]: 16 µL/min; CLH [13]: 49 uL/min/10^6 cells; clearance [14]: 9.1 mL/min/kg; Ratio [15]: 294; half-life [16]: 4.5 h
CC(C)c1cnc(N2CC[C@@H]2C)c2cnc(Nc3ccnc(N4CC[C@@H](O)[C@@](C)(F)C4)n3)cc12 | 106 nM | 113 nM |  | 210 nM |  |  | 110 nM | 
CC(C)c1cnc(N2CC(O)C2)c2cnc(Nc3ccnc(N4CC[C@@H](O)[C@@](C)(F)C4)n3)cc12 | 3.6 nM | 11 nM | 5520 nM | 41 nM |  | 43 µL/min/mg | 8.1 nM | 
CC(C)c1cnc(N2CCC2)c2cnc(Nc3ccnc(N4CC[C@@H](O)[C@@](C)(F)C4)n3)cc12 | 2.1 nM | 12 nM |  | 20 nM | 8670 nM | 106 µL/min/mg | 9.1 nM | 
CNC(=O)c1cnc(Nc2ccnc(N3CCC(O)CC3)n2)cc1NC(C)C | 290 nM | 266 nM | > 10000 nM | 914 nM | > 25000 nM | 4 µL/min/mg |  | 
CC(C)c1cnc(N2CC(C#N)C2)c2cnc(Nc3ccnc(N4CC[C@@H](O)[C@@](C)(F)C4)n3)cc12 |  | 5.3 nM | 3400 nM | 17 nM |  | 85 µL/min/mg | 4.8 nM | 
COC1CN(c2ncc(C(C)C)c3cc(Nc4ccnc(N5CC[C@@H](O)[C@@](C)(F)C5)n4)ncc23)C1 | 3.4 nM | 7.2 nM |  | 24 nM |  | 91 µL/min/mg | 6.3 nM | 
CC[C@]1(F)CN(c2nccc(Nc3cc4c(C(C)C)ccc(N5C[C@H](CS(C)(=O)=O)[C@H]5C)c4cn3)n2)CC[C@H]1O | 0.5 nM | 0.4 nM | 761 nM | 1.8 nM | 709 nM |  |  | Papp [8]: 6 10^-6 cm/s; efflux ratio [9]: 4; CLH [10]: 5.9 µL/min/mg; CLH [11]: 192 µL/min/mg; CLH [12]: 48 µL/min; CLH [13]: 204 uL/min/10^6 cells
CNc1ncc(C(C)C)c2cc(Nc3ccnc(N4CC[C@@H](O)[C@@](C)(F)C4)n3)ncc12 |  |  |  |  |  | 31 µL/min/mg |  | 
CC(C)c1ccc(N2C[C@H](O)[C@H]2C)c2cnc(Nc3ccnc(N4CC[C@@H](O)[C@@](C)(F)C4)n3)cc12 | 0.5 nM | 7.5 nM | 2220 nM | 19 nM |  | 17 µL/min/mg | 5.5 nM | 
CC(C)c1ccc(N2CC(CS(C)(=O)=O)C2)c2cnc(Nc3ccnc(N4CC[C@@H](O)[C@@](C)(F)C4)n3)cc12 |  |  |  |  |  |  |  | Papp [8]: 17 10^-6 cm/s; clearance [17]: 20 mL/min/kg; half-life [18]: 3 h; F [19]: 85%
CC(C)c1cnc(N2CC[C@H]2C)c2cnc(Nc3ccnc(N4CC[C@@H](O)[C@@](C)(F)C4)n3)cc12 | 0.3 nM |  | 7290 nM | 7 nM | 9960 nM | 80 µL/min/mg | 0.8 nM | 
CC(C)c1ccc(N2C[C@H](CS(C)(=O)=O)[C@H]2C)c2cnc(Nc3ccnc(N4CC[C@@](C)(O)[C@@H](F)C4)n3)cc12 | 0.4 nM | 0.5 nM | 1090 nM | 3.8 nM | 1210 nM |  |  | Papp [8]: 5 10^-6 cm/s; efflux ratio [9]: 3; CLH [10]: 5.1 µL/min/mg; CLH [11]: 23 µL/min/mg; CLH [12]: 3.2 µL/min; CLH [13]: 1.5 uL/min/10^6 cells; clearance [14]: 8.8 mL/min/kg; Ratio [15]: 170; half-life [16]: 4.8 h
CC(C)c1cnc(N2CC(CS(C)(=O)=O)C2)c2cnc(Nc3ccnc(N4CC[C@@H](O)[C@@](C)(F)C4)n3)cc12 |  |  |  |  |  | 9.6 µL/min/mg |  | clearance [17]: 67 mL/min/kg; half-life [18]: 1.6 h; F [19]: 2%
